From ChEMBL document CHEMBL3580579, “Anti-inflammatory Hydrolyzable Tannins from Myricaria bracteata” (J Nat Prod, 2015)
Active and inactive are the calls of the source. The calls are words filed in the database; no cut-off is given here.

Experiments:
[1] = Antioxidant activity assessed as hydroxy radical-scavenging activity; type: physicochemical
Summary of the method: (§1)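 Radical scavenging of each tannin measured against DPPH and hydroxy radicals by literature methods, with BHT and Trolox as reference antioxidants.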

[2] = Antioxidant activity assessed as DPPH radical-scavenging activity incubated for 30 mins by spectrophotometry; type: physicochemical; summary of the method: as §1
J774 [3] = experiment: Increase in cell viability of mouse J774 cells at 0.01 to 10 uM by MTT assay; type: functional, cell-based
Mus musculus [4] = experiment: Anti-inflammatory activity in mouse model of croton oil-induced ear edema assessed as inhibition of ear swelling at 200 mg/kg, sc; type: functional
Liver microsome = experiment: Antioxidant activity assessed as inhibition of Fe2+-cysteine-induced lipid peroxidation in rat liver microsomes incubated for 30 mins by thiobarbituric acid based assay; type: functional; conditions: 0.5 h
Mus musculus [5] = experiment: Anti-inflammatory activity in DBA/1 mouse model of collagen induced arthritis assessed as inhibition of disease progression and development at 20 mg/kg, sc measured on day 57; type: functional; conditions: DBA/1, sc, 1368 h
Mus musculus [6] = experiment: Anti-inflammatory activity in mouse model of carrageenan-induced paw edema assessed as inhibition of paw edema at 50 mg/kg, sc; type: functional
Mus musculus [7] = experiment: Anti-inflammatory activity in mouse model of croton oil-induced ear edema assessed as inhibition of ear swelling at 50 mg/kg, sc; type: functional
Mus musculus [8] = experiment: Anti-inflammatory activity in mouse model of croton oil-induced ear edema assessed as inhibition of ear swelling at 100 mg/kg, sc; type: functional
J774 [9] = experiment: Inhibition of IL6 production in LPS-induced mouse J774 cells at 0.01 to 10 uM; type: functional, cell-based
J774 [10] = experiment: Inhibition of TNFalpha production in LPS-induced mouse J774 cells at 0.01 to 10 uM; type: functional, cell-based
J774 [11] = experiment: Inhibition of nitric oxide production in LPS-induced mouse J774 cells at 0.01 to 10 uM incubated for 24 hrs by Griess reaction based assay; type: functional, cell-based

Compound | IC50 [1] [µM] | IC50 [2] [µM] | Activity (J774 [3]) | also measured
O=C1O[C@@H]2O[C@H](CO)[C@@H](O)[C@H](OC(=O)c3cc(O)c(O)c(O)c3)[C@H]2OC(=O)c2cc(Oc3c(C(=O)O[C@H]4C(O)O[C@@H]5COC(=O)c6cc(O)c(O)c(O)c6-c6c(cc(O)c(O)c6O)C(=O)O[C@H]5[C@@H]4OC(=O)c4cc(O)c(O)c(O)c4)cc(O)c(O)c3O)c(O)c(O)c2Oc2cc1cc(O)c2O (stereo partly drawn) | 15.8 | 2.4 | – | –
O=C1O[C@@H]2O[C@@H]3COC(=O)c4cc(O)c(O)c(O)c4-c4c(cc(O)c(O)c4O)C(=O)O[C@H]3[C@H](OC(=O)c3cc(O)c(O)c(O)c3)[C@H]2OC(=O)c2cc(O)c(O)c(O)c2Oc2cc(cc(O)c2O)C(=O)O[C@@H]2O[C@@H]3COC(=O)c4cc(O)c(O)c(O)c4-c4c(cc(O)c(O)c4O)C(=O)O[C@H]3[C@H](OC(=O)c3cc(O)c(O)c(O)c3)[C@H]2OC(=O)c2cc(O)c(O)c(O)c2Oc2cc1cc(O)c2O | 42.9 | 4.43 | Active | –
COc1cc(C(=O)O[C@@H]2[C@@H](OC(=O)c3cc(OC)c(OC)c(OC)c3Oc3cc4c(c(OC)c3OC)Oc3cc(cc(OC)c3OC)C(=O)O[C@@H]3O[C@@H]5COC(=O)c6cc(OC)c(OC)c(OC)c6-c6c(cc(OC)c(OC)c6OC)C(=O)O[C@H]5[C@H](OC(=O)c5cc(OC)c(OC)c(OC)c5)[C@H]3OC4=O)[C@H](OC)O[C@@H]3COC(=O)c4cc(OC)c(OC)c(OC)c4-c4c(cc(OC)c(OC)c4OC)C(=O)O[C@@H]23)cc(OC)c1OC | > 100 | > 100 | – | inhibition in vivo at 200 mg/kg (Mus musculus [4]): -0.7%
COc1cc(C(=O)O[C@@H]2[C@H]3OC(=O)c4cc(Oc5c(C(=O)O[C@H]6[C@@H](OC)O[C@@H]7COC(=O)c8cc(OC)c(OC)c(OC)c8-c8c(cc(OC)c(OC)c8OC)C(=O)O[C@H]7[C@@H]6OC(=O)c6cc(OC)c(OC)c(OC)c6)cc(OC)c(OC)c5OC)c(OC)c(OC)c4Oc4cc(cc(OC)c4OC)C(=O)O[C@@H]3O[C@@H]3COC(=O)c4cc(OC)c(OC)c(OC)c4-c4c(cc(OC)c(OC)c4OC)C(=O)O[C@@H]23)cc(OC)c1OC | > 100 | > 100 | – | inhibition in vivo at 200 mg/kg (Mus musculus [4]): 2.1%
Cc1cc(C(C)(C)C)c(O)c(C(C)(C)C)c1 [BUTYLATED HYDROXYTOLUENE] | 22.6 | 7.08 | – | –
O=C(O)c1cc(O)c(O)c(O)c1 [GALLIC ACID] | 15.7 | 7.23 | – | –
O=C(O[C@@H]1O[C@@H]2COC(=O)c3cc(O)c(O)c(O)c3-c3c(cc(O)c(O)c3O)C(=O)O[C@H]2[C@H](OC(=O)c2cc(O)c(O)c(O)c2)[C@H]1OC(=O)c1cc(O)c(O)c(O)c1-c1c(C(=O)O[C@@H]2O[C@@H]3COC(=O)c4cc(O)c(O)c(O)c4-c4c(cc(O)c(O)c4O)C(=O)O[C@H]3[C@H](OC(=O)c3cc(O)c(O)c(O)c3)[C@H]2OC(=O)c2cc(O)c(O)c(O)c2)cc(O)c(O)c1O)c1cc(O)c(O)c(O)c1 [HIRTELLIN A] | 38.5 | 4.61 | Active | IC50 (Liver microsome): 15.6 µM
O=C(O[C@@H]1O[C@@H]2COC(=O)c3cc(O)c(O)c(O)c3-c3c(cc(O)c(O)c3O)C(=O)O[C@H]2[C@H](OC(=O)c2cc(O)c(O)c(O)c2)[C@H]1OC(=O)c1cc(O)c(O)c(O)c1Oc1cc2c(c(O)c1O)Oc1cc(cc(O)c1O)C(=O)O[C@@H]1O[C@@H]3COC(=O)c4cc(O)c(O)c(O)c4-c4c(cc(O)c(O)c4O)C(=O)O[C@H]3[C@H](OC(=O)c3cc(O)c(O)c(O)c3)[C@H]1OC2=O)c1cc(O)c(O)c(O)c1 [HIRTELLIN B] | 39.7 | 4.1 | Active | IC50 (Liver microsome): 48.8 µM
O=C(O[C@@H]1O[C@@H]2COC(=O)c3cc(O)c(O)c(O)c3-c3c(cc(O)c(O)c3O)C(=O)O[C@H]2[C@H](OC(=O)c2cc(O)c(O)c(O)c2)[C@H]1OC(=O)c1cc(O)c(O)c(O)c1Oc1cc2c(c(O)c1O)Oc1cc(cc(O)c1O)C(=O)O[C@@H]1O[C@H](CO)[C@@H](O)[C@H](OC(=O)c3cc(O)c(O)c(O)c3)[C@H]1OC2=O)c1cc(O)c(O)c(O)c1 [NILOTININ D8] | 32.5 | 4.67 | Active | –
O=C1O[C@@H]2O[C@@H]3COC(=O)c4cc(O)c(O)c(O)c4-c4c(cc(O)c(O)c4O)C(=O)O[C@H]3[C@H](OC(=O)c3cc(O)c(O)c(O)c3)[C@H]2OC(=O)c2cc(Oc3c(C(=O)O[C@@H]4[C@@H](OC(=O)c5cc(O)c(O)c(O)c5)[C@@H]5OC(=O)c6cc(O)c(O)c(O)c6-c6c(cc(O)c(O)c6O)C(=O)OC[C@H]5O[C@H]4O)cc(O)c(O)c3O)c(O)c(O)c2Oc2cc1cc(O)c2O [TAMARIXININ A] | 41.5 | 3.57 | Active | inhibition in vivo at 20 mg/kg (Mus musculus [5]): 46%; IC50 (Liver microsome): 18.4 µM; inhibition in vivo at 50 mg/kg (Mus musculus [6]): 25%; inhibition in vivo at 200 mg/kg (Mus musculus [4]): 69.8%; inhibition in vivo at 50 mg/kg (Mus musculus [7]): 34.4%; inhibition in vivo at 100 mg/kg (Mus musculus [8]): 39%; inhibition (J774 [9]): inactive; inhibition (J774 [10]): inactive; inhibition (J774 [11]): inactive
Cc1c(C)c2c(c(C)c1O)CCC(C)(C(=O)O)O2 (stereo not drawn) [TROLOX] | 76.7 | 8 | – | –

Second part, led by results:

IC50 [1] [µM] | IC50 [2] [µM] | Compound | Activity (J774 [3]) | also measured
36.8 | 4.73 | O=C1O[C@@H]2O[C@@H]3COC(=O)c4cc(O)c(O)c(O)c4-c4c(cc(O)c(O)c4O)C(=O)O[C@H]3[C@H](OC(=O)c3cc(O)c(O)c(O)c3)[C@H]2OC(=O)c2cc(Oc3c(C(=O)O[C@H]4C(O)O[C@H](CO)[C@@H](O)[C@@H]4OC(=O)c4cc(O)c(O)c(O)c4)cc(O)c(O)c3O)c(O)c(O)c2Oc2cc1cc(O)c2O (stereo partly drawn) | – | –
47.6 | 3.06 | O=C(O[C@@H]1O[C@@H]2COC(=O)c3cc(O)c(O)c(O)c3-c3c(cc(O)c(O)c3O)C(=O)O[C@H]2[C@H](OC(=O)c2cc(O)c(O)c(O)c2)[C@H]1OC(=O)c1cc(O)c(O)c(O)c1Oc1cc2c(c(O)c1O)Oc1cc(cc(O)c1O)C(=O)O[C@@H]1O[C@@H]3COC(=O)c4cc(O)c(O)c(O)c4-c4c(cc(O)c(O)c4O)C(=O)O[C@H]3[C@H](OC(=O)c3cc(O)c(O)c(O)c3)[C@H]1OC2=O)c1cc(O)c(O)c(Oc2c(C(=O)O[C@H]3[C@H](OC(=O)c4cc(O)c(O)c(O)c4)O[C@H](CO)[C@@H](O)[C@@H]3OC(=O)c3cc(O)c(O)c(O)c3)cc(O)c(O)c2O)c1 | Active | –
16.3 | 4.44 | O=C1O[C@@H]2O[C@@H]3COC(=O)c4cc(O)c(O)c(O)c4-c4c(cc(O)c(O)c4O)C(=O)O[C@H]3[C@H](OC(=O)c3cc(O)c(O)c(O)c3)[C@H]2OC(=O)c2cc(Oc3c(C(=O)O[C@H]4[C@H](OC(=O)c5cc(O)c(O)c(O)c5)O[C@H](CO)[C@@H](O)[C@@H]4OC(=O)c4cc(O)c(O)c(O)c4)cc(O)c(O)c3O)c(O)c(O)c2Oc2cc1cc(O)c2O | Active | –
55.1 | 4.23 | O=C(O[C@@H]1O[C@@H]2COC(=O)c3cc(O)c(O)c(O)c3-c3c(cc(O)c(O)c3O)C(=O)O[C@H]2[C@H](OC(=O)c2cc(O)c(O)c(O)c2)[C@H]1OC(=O)c1cc(O)c(O)c(O)c1Oc1cc(C(=O)O[C@@H]2O[C@@H]3COC(=O)c4cc(O)c(O)c(O)c4-c4c(cc(O)c(O)c4O)C(=O)O[C@H]3[C@H](OC(=O)c3cc(O)c(O)c(O)c3)[C@H]2OC(=O)c2cc(O)c(O)c(O)c2Oc2cc3c(c(O)c2O)Oc2cc(cc(O)c2O)C(=O)O[C@@H]2O[C@@H]4COC(=O)c5cc(O)c(O)c(O)c5-c5c(cc(O)c(O)c5O)C(=O)O[C@H]4[C@H](OC(=O)c4cc(O)c(O)c(O)c4)[C@H]2OC3=O)cc(O)c1O)c1cc(O)c(O)c(O)c1 | Active | –
38 | 3.16 | O=C1O[C@@H]2O[C@@H]3COC(=O)c4cc(O)c(O)c(O)c4-c4c(cc(O)c(O)c4O)C(=O)O[C@H]3[C@H](OC(=O)c3cc(O)c(O)c(O)c3)[C@H]2OC(=O)c2cc(Oc3c(C(=O)O)cc(O)c(O)c3O)c(O)c(O)c2Oc2cc1cc(O)c2O [NILOTININ M4] | – | –
